Measured values from ChEMBL document CHEMBL4837204, “Synthesis, biological, and photophysical studies of molecular rotor-based fluorescent inhibitors of the trypanosome alternative oxidase” (Eur J Med Chem, 2021).

What was measured:
[1] = system: Trypanosoma brucei brucei; assay: Antitrypanosomal activity against bloodstream form of wild type Trypanosoma brucei brucei S427 trypomastigotes incubated for 48 hrs by resazurin dye based fluorescence assay; format: functional, organism-based; details: S427, 48 h
How it was run: (§1)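 Bloodstream T. b. brucei in complete HMI-9 at 37 °C, 5% CO2, 2 × 10⁵ cells/mL, exposed to doubling dilutions of compound for 48 h. Resazurin was then added and cells were incubated a further 24 h. Fluorescence was read at ex 544/em 590 nm with a drug-free control and pentamidine as positive control. EC50 came from a variable-slope sigmoidal fit, at least 3 independent experiments.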

[2] = system: Trypanosoma brucei brucei; assay: Antitrypanosomal activity against drug resistant Trypanosoma brucei B48 incubated for 48 hrs by resazurin dye based fluorescence assay; format: functional, organism-based; details: B48, 48 h; how it was run: as §1
[3] = Resistance factor, ratio of EC50 for antitrypanosomal activity against drug resistant Trypanosoma brucei B48 to EC50 for antitrypanosomal activity against bloodstream form of wild type Trypanosoma brucei brucei S427 trypomastigotes; format: functional
How it was run: (§2)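 The assay used bloodstream forms in HMI-9 at 37 °C, 5% CO2, 2 × 10⁵ cells/mL, read at ex 544/em 590 nm. EC50 came from a variable-slope sigmoidal fit, at least 3 experiments.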

[4] = system: Trypanosoma brucei brucei; assay: Antitrypanosomal activity against bloodstream form of Trypanosoma brucei brucei AQP1-3 KO trypomastigotes incubated for 48 hrs by resazurin dye based fluorescence assay; format: functional, organism-based; how it was run: as §1
[5] = Resistance factor, ratio of EC50 for Antitrypanosomal activity against bloodstream form of Trypanosoma brucei brucei AQP1-3 KO trypomastigotes to EC50 for antitrypanosomal activity against bloodstream form of wild type Trypanosoma brucei brucei S427 trypomastigotes; format: functional; how it was run: as §2
[6] = Cytotoxicity against HEK293T cells assessed as reduction in cell viability […] by resazurin dye based fluorescence assay; parameters: species or system HEK-293T; details: human
[7] = Selectivity index, ratio of CC50 cytotoxicity against HEK293T cells to EC50 for antitrypanosomal activity against bloodstream form of wild type Trypanosoma brucei brucei S427 trypomastigotes; format: toxicity, cell-based; details: human; read-out: Ratio CC50/EC50
How it was run: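 SI = CC50 on HEK 293T divided by EC50 on WT s427. For HEK 293T, cells adhered 24 h, were exposed 30 h, then given resazurin for 24 h (ex 530/em 590). For trypanosomes, cells were exposed 48 h, then given resazurin for 24 h (ex 544/em 590). Both values came from dose-response fits.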

[8] = target: Alternative oxidase, mitochondrial (Trypanosoma brucei brucei, UniProt Q26710); assay: Inhibition of recombinant Trypanosoma brucei brucei alternative oxidase using ubiquinol as substrate preincubated for 2 mins followed by substrate addition by UV-Vis spectrophotometry
Chain of Alternative oxidase, mitochondrial (Q26710 whole entry): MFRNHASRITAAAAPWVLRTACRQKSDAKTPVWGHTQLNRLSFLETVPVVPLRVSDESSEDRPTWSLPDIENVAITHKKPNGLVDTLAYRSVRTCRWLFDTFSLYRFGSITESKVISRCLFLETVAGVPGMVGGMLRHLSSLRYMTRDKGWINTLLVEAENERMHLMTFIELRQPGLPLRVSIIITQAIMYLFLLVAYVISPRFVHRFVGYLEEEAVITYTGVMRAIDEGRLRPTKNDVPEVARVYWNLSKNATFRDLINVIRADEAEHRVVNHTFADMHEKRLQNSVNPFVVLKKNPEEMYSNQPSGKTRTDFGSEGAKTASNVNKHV
How it was run: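 Recombinant ΔMTS-TAO was preincubated for 2 min with varying inhibitor amounts at 25 °C in 50 mM Tris-HCl pH 7.4 with 0.05% octaethylene glycol monododecyl ether. The reaction was started with ubiquinol, and its oxidation was followed at 278 nm for 2 min. DMSO served as negative control and ascofuranone/SHAM as positive controls. IC50 came from residual activity versus inhibitor concentration.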

[9] = Drug uptake in bloodstream form of wild type Trypanosoma brucei brucei S427 trypomastigotes assessed as increase in fluorescent signal at 0.2 uM measured by fluorimeter; format: ADME
How it was run: (§3)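 Mid-log bloodstream 427WT or aqp1-3 null cells were washed and resuspended at 10⁸ cells/mL in assay buffer. Fluorescence was read continuously at 37 °C, 5% CO2 (ex 544/em 620). After a background period, compound was added at the stated final concentration. Each trace averages 3 replicate wells on one plate.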

[10] = Drug uptake in bloodstream form of Trypanosoma brucei brucei AQP1-3 KO trypomastigotes at 0.2 to 2 uM measured after 1 hr by fluorimeter; format: ADME; details: dose 0.2-2 µM; how it was run: as §3
[11] = Drug localization in mitochondria of mouse MC3T3-E1 cells at 0.6 uM incubated for 30 mins by MTDR staining based single-photon excitation fluorescence analysis; format: ADME; details: mc3t3-e1, 0.5 h
How it was run: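 MC3T3-E1 preosteoblasts were grown in αMEM with 10% FBS, glutamine and pen/strep, then seeded at 25,000 cells/well on glass-bottom slides. Cells were preincubated with compound for 30 min at 37 °C, then given MitoTracker Deep Red (16 nM final) for 30 min. Confocal imaging used alternating excitation: 561 nm with detection at 580–630 nm, and 640 nm with detection at 650–720 nm.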

[12] = Drug localization in mitochondria of mouse MC3T3-E1 cells incubated for 30 mins by […] based two-photon excitation microscopy analysis; format: ADME; details: mc3t3-e1, 0.5 h
[13] = Drug localization in rat liver mitochondria; format: ADME
How it was run: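 Rat liver was homogenised in 20 mM HEPES/250 mM sucrose, pH 7.4. After 800×g spins, mitochondria were enriched at 9000×g. Probe at 3 × 10⁻⁷ M was incubated with the mitochondrial suspension for 20 min at room temperature, then spun at 10,000×g for 10 min. Supernatant emission (ex 470 and 540 nm) was compared with probe in buffer alone to estimate the fraction partitioned into mitochondria.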

[14] = Drug localization in mitochondria of Trypanosoma brucei brucei at 40 uM incubated for 60 mins by MTG dye based confocal microscopy analysis; format: ADME; details: 1 h
How it was run: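 Bloodstream T. b. brucei at 2 × 10⁶ cells/mL were given compound in complete HMI-9 for 1 h at 37 °C, 5% CO2. MitoTracker Green (100 nM final) was added for 10 min. Cells were then pelleted, PBS-washed and stained with Hoechst 33342 for 10 min in the dark. They were immobilised in PBS-primed CyGEL and imaged for overlap with MTG.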

In the case of `N=C(N)c1ccc(OCCCCCOc2ccc(C(=N)N)cc2)cc1` [PENTAMIDINE], the EC50 [1] is reported as 4.9 nM, the EC50 [2] is reported as 500 nM and the Ratio EC50 [3] is reported as 102. It also gave an EC50 [4] of 34 nM and a Ratio EC50 [5] of 6.9.

`Oc1c(/C=C/c2cc[n+](CCCCCCCCCCCCCCBr)cc2)cc2c3c1CCCN3CCC2.[Br-]` showed an EC50 [1] of 430 nM, an EC50 [2] of 490 nM and a Ratio EC50 [3] of 1.16. For the same molecule, the EC50 [4] was 340 nM, the Ratio EC50 [5] was 0.79 and the CC50 [6] was 26700 nM. The selectivity ratio [7] was 62.6, the IC50 [8] was > 5000 nM and the Drug uptake [9] was “Not Active”. The Drug uptake [10] was “Not Active”.

`COC(=O)c1c(C)cc(OCCCCCCCCCCCCCC[n+]2ccc(/C=C/c3cc4c5c(c3O)CCCN5CCC4)cc2)cc1O` gave an EC50 [1] of 540 nM, an EC50 [2] of 590 nM and a Ratio EC50 [3] of 1.1. It also gave an EC50 [4] of 440 nM, a Ratio EC50 [5] of 0.81 and a CC50 [6] of 23600 nM. It also gave a selectivity ratio [7] of 43.6 and an IC50 [8] of 42 nM.

Work on `Cc1cc[n+](CCCCCCCCCCCCCCOC(=O)c2c(O)cc(O)c(Cl)c2C)cc1` yielded an EC50 [1] of 240 nM, an EC50 [2] of 220 nM and a Ratio EC50 [3] of 1.53. It also gave an EC50 [4] of 190 nM, a Ratio EC50 [5] of 0.8 and a CC50 [6] of 43700 nM. The selectivity ratio [7] was 182 and the IC50 [8] was 720 nM.

In the case of `Cc1cc(O)cc(OCCCCCCCCCCCCCC[n+]2ccc(/C=C/c3cc4c5c(c3O)CCCN5CCC4)cc2)c1.[Br-]`, the EC50 [1] is reported as 500 nM, the EC50 [2] is reported as 630 nM and the Ratio EC50 [3] is reported as 1.25. It also gave an EC50 [4] of 430 nM, a Ratio EC50 [5] of 0.85 and a CC50 [6] of 22200 nM. The selectivity ratio [7] was 44.1, the IC50 [8] was 145 nM and the Drug uptake [11] was “Active”.

With `Cc1cc[n+](CCCCCCCCCCCCCCOC(=O)c2c(C)c(Cl)c(O)c(Cl)c2O)cc1` the EC50 [1] was 2550 nM, the EC50 [2] was 2640 nM and the Ratio EC50 [3] was 1.03. It also gave a CC50 [6] of 4400 nM, a selectivity ratio [7] of 1.7 and an IC50 [8] of 910 nM.

Work on `Cc1c(Cl)c(O)cc(O)c1C(=O)OCCCCCCCCCCCCCCBr` yielded an EC50 [1] of 6840 nM, an EC50 [2] of 10100 nM and a Ratio EC50 [3] of 1.48. The EC50 [4] was 13100 nM, the Ratio EC50 [5] was 1.91 and the CC50 [6] was 55900 nM. It also gave a selectivity ratio [7] of 8.2 and an IC50 [8] of 750 nM.

Molecule `Cc1cc(O)cc(O)c1C(=O)OCCCCCCCCCCCCCC[n+]1ccc(/C=C/c2cc3c4c(c2O)CCCN4CCC3)cc1.[Br-]` has an EC50 [1] of 1010 nM, an EC50 [2] of 1190 nM and a Ratio EC50 [3] of 1.17. The EC50 [4] was 1050 nM, the Ratio EC50 [5] was 1.03 and the CC50 [6] was > 100000 nM. The selectivity ratio [7] was > 100, the IC50 [8] was 360 nM and the Drug uptake [11] was “Active”. For the same molecule, the Drug uptake [12] was “Active”, the Drug uptake [13] was 66% and the Drug uptake [14] was “Active”.

Work on `Cc1cc[n+](CCCCCCCCCCCCCCOC(=O)c2c(C)cc(O)cc2O)cc1` yielded an EC50 [1] of 55 nM, an EC50 [2] of 60 nM and a Ratio EC50 [3] of 1.04. The CC50 [6] was 760 nM, the selectivity ratio [7] was 13.8 and the IC50 [8] was > 5000 nM.

In the case of `Cc1cc[n+](CCCCCCCCCCCCCCOc2cc(C)c(C(=O)O)c(O)c2)cc1`, the EC50 [4] is reported as 16600 nM, the Ratio EC50 [5] is reported as 0.84 and the CC50 [6] is reported as > 20000 nM. The selectivity ratio [7] was > 10 and the IC50 [8] was 1800 nM.
